A value given as a limit tells only on which side of the number the result lay.

Series [1] concerns HaCaT cells. Description: MTT cytotoxicity assay. As to conditions: 100 µg/mL. Format: cell-based, human. The method, boiled down: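 HaCaT keratinocytes were grown in DMEM with 10% FBS and 1% antibiotic-antimycotic at 37 °C, 5% CO₂. Cells were seeded at 1 × 10⁴/well for 24 h, then exposed to 1 to 100 µg/mL for 48 h, with 5-FU as the positive control and untreated cells as baseline. MTT (5 mg/mL) was added for 4 h, then SDS/DMF lysis buffer for 2 h, and plates read at 570 nm as percentage proliferation. Lower concentrations were retested to derive IC50 ± SE.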
On the technique in general: Tetrazolium dyes change colour on reduction, which living cells bring about.

Series [2] deals with BHK-21 cells. Description: MTT assay for Maximum Non-Toxic Dose. Format: cell-based.
Series [3] has as its system Dengue virus type-2 (DENV2) in BHK-21 cells. In words: Cytopathic effect. Format: cell-based. As to conditions: DENV2-infected BHK-21 cells; concentrations within MNTD. Summed up:
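Maximal non-toxic dose in BHK-21 cells was first set by MTT. Cells were seeded at 1 × 10⁵/well and infected with DENV2 (MOI 0.02, DMEM with 2% FBS) for 1 h at 37 °C, 5% CO₂. At 1 h post-infection, compounds diluted in DMEM (2% FBS) within the non-toxic range were added, with castanospermine as the positive control. CPE was scored by phase-contrast microscopy, in triplicate.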
For orientation: Damage to the host cells serves as the signal in cytopathic effect assays.

The nature of series [4]: DPPH free radical scavenging assay. Format: physicochemical. The settings on record: ascorbic acid as reference. Summed up: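 DPPH (4 mg/100 ml in methanol) was mixed with test compound or ascorbic acid at 1 to 500 µg/ml in methanol. The control was DPPH plus methanol, and methanol alone served as blank. Samples were incubated 20–30 min at 37 °C and the decrease in absorbance at 515 nm read. Percentage scavenging was calculated from control versus sample absorbance, in triplicate.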
A general note: Loss of DPPH colour is used to gauge radical scavenging.

`Nc1cc(=O)oc2ccccc12` [Compound T1, 4-aminocoumarin]: the Cell death entry in series [1] is on record as “very low percentages of cell death”. In addition, the “Maximal non-toxic dose (MNTD)” value in series [2] worked out at 2.5 µg/mL. Besides, the “Inhibition / reduction in cytopathic effects” value (from here on “Inhibition / reduction”) in series [3] was “did not exhibit significant inhibition of cytopathic effects”.

With `Cc1ccc(S(=O)(=O)[O-])cc1.Nc1c([I+]c2ccccc2)c(=O)oc2ccccc12` [Compound T2, 4-amino-3-phenyliodoniocoumarin tosylate], the Cell death entry in series [1] is given as “more than 60%”. The “DPPH radical scavenging IC50” value in series [4] is listed as not below 50 µg/mL. The “Inhibition / reduction” value in series [3] is recorded as “up to 12%”.

As for `O=c1oc2ccccc2c(Nc2ccccc2)c1I` [Compound T4, 3-iodo-4-phenylaminocoumarin], in series [1], the Cell death entry is on record as “more than 60%”. For the same molecule, the “Maximal non-toxic dose (MNTD)” value in series [2] is recorded as 1 µg/mL. The “Inhibition / reduction” value in series [3] is “up to 12%”.

Consider `O=c1cc(Nc2ccccc2)c2ccccc2o1` [Compound T5, 4-phenylaminocoumarin], for which, in series [1], the Cell death result is listed as “very low percentages of cell death”. The “Maximal non-toxic dose (MNTD)” value in series [2] was 0.1 µg/mL. Moreover, the “Inhibition / reduction” value in series [3] is listed as “did not exhibit significant inhibition of cytopathic effects”.

Regarding `O=c1oc2ccccc2c(N(c2ccccc2)c2ccccc2)c1I` [Compound T6, 4-diphenylamino-3-iodocoumarin], the Cell death entry in series [1] is reported as “very low percentages of cell death”. In series [2], the “Maximal non-toxic dose (MNTD)” value is 0.1 µg/mL. Besides, in series [3], the “Inhibition / reduction” value was “did not exhibit significant inhibition of cytopathic effects”.

As for `O[C@H]1[C@H](O)[C@@H](O)CN2CC[C@H](O)[C@H]12` [castanospermine, reference compound], the “Inhibition / reduction” value in series [3] is 68%.

These data come from PMC12218390 (Scientific Reports, 2025).
